Experimental findings from ChEMBL document CHEMBL1955724, “Synthesis, antimicrobial and anticancer activities of a novel series of diphenyl 1-(pyridin-3-yl)ethylphosphonates” (Bioorg Med Chem, 2012) are described below.

SMILES strings stand for the structures. Values after ≈ are worked out from the molar mass of the structure shown.

Data set [1] can be described thus: Toxicity in Artemia salina assessed as mortality after 72 hrs. The class given is organism-based. The note with it: in vivo, read-out: LD50. The essentials: (§1)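 Artemia salina larvae, 20 per 5 mL saline vial, were exposed to compound at […]. Three replicates were run per concentration. Living larvae were counted after 72 h, with data as mean ± SD.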
Data set [2] can be described thus: Ratio of IC50 for human HepG2 cells to LD50 for Artemia salina.
Data set [3] has as its system Escherichia coli. In words: Antibacterial activity against Escherichia coli NCIM2065 after 24 to 48 hrs by agar disc diffusion method. The class given is functional. The essentials:
(§2)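 Filter-paper discs (5 mm) were impregnated with compound in DMSO at […]. Nutrient agar was seeded with 100 µL inoculum: 5 × 10^5 for bacteria, 4 × 10^4 for yeasts. Controls were ciprofloxacin discs for bacteria, amphotericin B discs for yeasts, and DMSO blanks. Plates were held at 37 °C for 24–48 h; zone diameter (mm) given as triplicate mean ± SD.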

For data set [4], the system named is Staphylococcus aureus. The data set is described as follows: Antibacterial activity against Staphylococcus aureus ATCC 25292 after 24 to 48 hrs by agar disc diffusion method. The class given is functional. The essentials: as §2
Data set [5] has as its system Candida albicans. The data set is described as follows: Antifungal activity against Candida albicans after 24 to 48 hrs by agar disc diffusion method. The format is functional. In a few lines: as §2
In data set [6] the test system is Candida albicans. In words: Antifungal activity against Candida albicans at 10 mg after 24 to 48 hrs by agar well diffusion method. The class given is functional. The note with it: read-out: DIZ. The essentials: (§3)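 Cut-plug well assay: each well filled with 10 mg of powdered compound. Bacteria were on nutrient agar (peptone, beef extract, NaCl) at pH 7, and yeasts on Sabouraud agar (glucose, peptone) at pH 6.0. Plates were incubated at 30 °C for 24–48 h, and inhibition zone diameters were measured in triplicate.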

Data set [7] relates to Escherichia coli. In words: Antibacterial activity against Escherichia coli NCIM2065 at 10 mg after 24 to 48 hrs by agar well diffusion method. The class given is functional. The note with it: read-out: DIZ. The essentials: as §3
Data set [8] is described as follows: Ratio of IC50 for human MCF7 cells to LD50 for Artemia salina.
In data set [9] the test system is Bacillus subtilis. In words: Antibacterial activity against Bacillus subtilis PC1219 at 10 mg after 24 to 48 hrs by agar well diffusion method. The settings on record: read-out: DIZ. The format is functional. In a few lines:
as §3

For data set [10], the system named is Saccharomyces cerevisiae. The data set is described as follows: Antifungal activity against Saccharomyces cerevisiae after 24 to 48 hrs by agar disc diffusion method. The class given is functional. In a few lines: as §2
Data set [11] relates to Bacillus subtilis. In words: Antibacterial activity against Bacillus subtilis PC1219 after 24 to 48 hrs by agar disc diffusion method. The format is functional. In a few lines: as §2
A short description of data set [12]: Toxicity in Artemia salina assessed as mortality at 1000 ug/mL after 72 hrs. The class given is organism-based. The settings on record: in vivo, read-out: Activity. The essentials:
as §1

The next data set concerns HepG2. In words: Cytotoxicity against human HepG2 cells after 72 hrs by sulforhodamine B assay. The class given is functional, cell-based. The settings on record: HepG2, 72 h.
The next data set has as its system MCF7. In words: Cytotoxicity against human MCF7 cells after 72 hrs by sulforhodamine B assay. The format is functional, cell-based. The settings on record: MCF7, 72 h.
The nature of data set [13]: (§4) Toxicity in Artemia salina assessed as mortality at 100 ug/mL after 72 hrs. The note with it: in vivo, read-out: Activity. The format is organism-based. In a few lines: as §1
Data set [14] relates to Saccharomyces cerevisiae. In words: Antifungal activity against Saccharomyces cerevisiae at 10 mg after 24 to 48 hrs by agar well diffusion method. The format is functional. The settings on record: read-out: DIZ. In a few lines: as §3
Data set [15] concerns Staphylococcus aureus. The data set is described as follows: Antibacterial activity against Staphylococcus aureus ATCC 25292 at 10 mg after 24 to 48 hrs by agar well diffusion method. The note with it: read-out: DIZ. The format is functional. In a few lines: as §3
For another data set, the system named is Artemia salina. The description is as §4. The format is organism-based. The settings on record: in vivo, 72 h. In a few lines:
as §1

For the compound `CC(Nc1ccc(Cl)cc1)(c1cccnc1)P(=O)(Oc1ccccc1)Oc1ccccc1` (centres undefined), in [1], the LC50 at 72 h was 38 µg/mL (≈ 81.7 µM). Also, the Ratio in data set [2] stood at 0.415; in data set [8] it was 0.463. Moreover, the MIC against Escherichia coli [3], in the data set on Staphylococcus aureus [4], in the data set on Candida albicans [5], with Saccharomyces cerevisiae [10] and in the data set with Bacillus subtilis [11] was 10 µg/mL (≈ 21.5 µM) each time. Besides, the zone of inhibition at 10000 µg/disc with Candida albicans [6] stood at 23 mm; in the data set with Escherichia coli [7], 20 mm; with Bacillus subtilis [9], 25 mm; with Saccharomyces cerevisiae [14], 23 mm; in the data set with Staphylococcus aureus [15], 21 mm. Also, the mortality at 72 h, 1000 ug/mL in data set [12] came to 100%. The IC50 in the data set with HepG2 came to 15.8 µg/mL (≈ 34 µM); in the data set with MCF7, 17.6 µg/mL (≈ 37.9 µM). Besides, in [13], the mortality at 72 h, 100 ug/mL was found to be 15%.

Regarding `CC(Nc1ccccc1)(c1cccnc1)P(=O)(Oc1ccccc1)Oc1ccccc1` (centres undefined), the LC50 at 72 h in [1] is 915 µg/mL (≈ 2130 µM). Besides, the results for the Ratio in data set [2] and in data set [8] were 0.019 and 0.02, respectively. Moreover, the MIC in the data set with Escherichia coli [3] was 100 µg/mL (≈ 232 µM); in the data set with Staphylococcus aureus [4] it was 10 µg/mL (≈ 23.2 µM); with Candida albicans [5] it was 10 µg/mL (≈ 23.2 µM); with Saccharomyces cerevisiae [10], 10 µg/mL (≈ 23.2 µM); in the data set with Bacillus subtilis [11], 10 µg/mL (≈ 23.2 µM). The zone of inhibition at 10000 µg/disc in the data set with Candida albicans [6] was determined as 13 mm; with Escherichia coli [7], 13 mm; with Bacillus subtilis [9], 15 mm; in the data set with Saccharomyces cerevisiae [14], 14 mm; in the data set with Staphylococcus aureus [15] it was 12 mm. Besides, the mortality at 72 h, 1000 ug/mL in data set [12] turned out to be 60%. Moreover, the IC50 in the data set with HepG2 worked out at 17.3 µg/mL (≈ 40.2 µM); with MCF7, 18.2 µg/mL (≈ 42.3 µM). For the same compound, the Activity result with Artemia salina is “Non-toxic”.

With `Cc1ccc(NC(C)(c2cccnc2)P(=O)(Oc2ccccc2)Oc2ccccc2)cc1` (centres undefined), in [1], the LC50 at 72 h is 83 µg/mL (≈ 187 µM). Moreover, the Ratio in data set [2] was determined as 0.16; in [8] it was 0.243. Moreover, the MIC against Escherichia coli [3] was determined as 10 µg/mL (≈ 22.5 µM); in the data set with Staphylococcus aureus [4] it was 50 µg/mL (≈ 112 µM); in the data set with Candida albicans [5], 10 µg/mL (≈ 22.5 µM); in the data set on Saccharomyces cerevisiae [10], 10 µg/mL (≈ 22.5 µM); in the data set with Bacillus subtilis [11], 10 µg/mL (≈ 22.5 µM). Also, the zone of inhibition at 10000 µg/disc in the data set on Candida albicans [6] came out at 17 mm; in the data set with Escherichia coli [7] it was 22 mm; with Bacillus subtilis [9] it was 15 mm; with Saccharomyces cerevisiae [14], 16 mm; with Staphylococcus aureus [15] it was 19 mm. Besides, the mortality at 72 h, 1000 ug/mL in data set [12] was found to be 10%. Also, the results for the IC50 in the data set with HepG2 and in the data set on MCF7 were 13.3 µg/mL (≈ 29.9 µM) and 20.2 µg/mL (≈ 45.4 µM), respectively.

For `CC(Nc1ccc(O)cc1)(c1cccnc1)P(=O)(Oc1ccccc1)Oc1ccccc1` (centres undefined), the LC50 at 72 h in data set [1] turned out to be 1000 µg/mL (≈ 2240 µM). Besides, the Ratio in data set [2] was 0.017; in data set [8], 0.02. The MIC against Escherichia coli [3], in the data set on Staphylococcus aureus [4], with Candida albicans [5], against Saccharomyces cerevisiae [10] and in the data set on Bacillus subtilis [11] was 10 µg/mL (≈ 22.4 µM) in each case. The zone of inhibition at 10000 µg/disc in the data set on Candida albicans [6] stood at 15 mm; with Escherichia coli [7], 20 mm; in the data set on Bacillus subtilis [9] it was 20 mm; in the data set on Saccharomyces cerevisiae [14], 16 mm; in the data set on Staphylococcus aureus [15], 21 mm. Besides, the mortality at 72 h, 1000 ug/mL in [12] stood at 60%. For the same compound, the IC50 with HepG2 worked out at 17.1 µg/mL (≈ 38.3 µM); in the data set with MCF7 it was 19.6 µg/mL (≈ 43.9 µM). The Activity result in the data set with Artemia salina was “Non-toxic”.

Consider `CC(NNc1ccccc1)(c1cccnc1)P(=O)(Oc1ccccc1)Oc1ccccc1` (centres undefined), for which, in data set [1], the LC50 at 72 h is 843 µg/mL (≈ 1890 µM). Also, the Ratio in data set [2] came to 0.02; in [8], 0.023. In addition, the MIC against Escherichia coli [3], with Staphylococcus aureus [4], against Candida albicans [5], with Saccharomyces cerevisiae [10] and against Bacillus subtilis [11] was 10 µg/mL (≈ 22.4 µM) each time. The zone of inhibition at 10000 µg/disc in the data set with Candida albicans [6] is 26 mm; in the data set with Escherichia coli [7] it was 32 mm; in the data set with Bacillus subtilis [9], 26 mm; in the data set on Saccharomyces cerevisiae [14] it was 27 mm; in the data set on Staphylococcus aureus [15], 28 mm. The mortality at 72 h, 1000 ug/mL in data set [12] came out at 60%. Also, the IC50 in the data set with HepG2 worked out at 17.6 µg/mL (≈ 39.5 µM); in the data set with MCF7, 19.4 µg/mL (≈ 43.6 µM). In addition, the Activity result in the data set with Artemia salina is “Non-toxic”.

For the compound `C[C@@H]1[C@H](O)[C@@H](C)/C=C/C=C/C=C/C=C/C=C/C=C/C=C/[C@H](O[C@@H]2O[C@H](C)[C@@H](O)[C@H](N)[C@@H]2O)C[C@@H]2O[C@](O)(C[C@@H](O)C[C@@H](O)[C@H](O)CC[C@@H](O)C[C@@H](O)CC(=O)O[C@H]1C)C[C@H](O)[C@H]2C(=O)O` [AMPHOTERICIN B], the MIC with Candida albicans [5] and against Saccharomyces cerevisiae [10] was 15 µg/mL (≈ 16.2 µM) throughout.

On to `O=C(O)c1cn(C2CC2)c2cc(N3CCNCC3)c(F)cc2c1=O` [CIPROFLOXACIN], for which the MIC against Escherichia coli [3], in the data set with Staphylococcus aureus [4] and against Bacillus subtilis [11] was 5 µg/mL (≈ 15.1 µM) throughout.
